Experimental data reported in ChEMBL document CHEMBL1123999, “Synthesis and antiviral activity of certain 4- and 4,5-disubstituted 7-[(2-hydroxyethoxy)methyl]pyrrolo[2,3-d]pyrimidines” (J Med Chem, 1988).

Experiments:
Human betaherpesvirus 5 [1] = experiment: Inhibitory concentration against human cytomegalovirus (HCMV) in plaque reduction assay; format: functional, organism-based
How it was run: (§1)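 HFF monolayers were infected with the Towne strain of HCMV (plaque-purified isolate P0), about 50 PFU in a 0.2 mL inoculum. Compounds were dissolved in the overlay medium, with 100 μM the highest concentration tested. Plaques were counted. I50 was taken from linear regression of percent inhibition against log concentration. Acyclovir, ganciclovir and vidarabine served as positive controls.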

HFF = experiment: Cytotoxicity against uninfected human foreskin fibroblast(HFF cells); format: functional, cell-based
How it was run: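 Uninfected HFF monolayers in the HCMV plaque assay. Drug-induced cytopathology was scored visually at 35- and 60-fold magnification, on a 0 to 4+ scale, on the day of staining for plaque enumeration. I50 was taken from linear regression of percent inhibition against log concentration.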

[2] = Cytotoxicity against uninfected monkey kidney cells (BSC-1); format: functional, cell-based; details: Cercopithecidae
How it was run: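 Uninfected BSC-1 (African green monkey kidney) monolayers, grown in MEM with Earle salts plus 10% FBS, in the HSV-1 plaque assay. Cytopathology was scored visually at 35- and 60-fold magnification, on a 0 to 4+ scale, on the day of staining for plaques. I50 was taken from regression of percent inhibition against log concentration.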

Human alphaherpesvirus 1 = experiment: Inhibitory concentration against HSV-1 in plaque reduction assay
[3] = Cytotoxicity against human neoplastic cell line(KB cells); format: functional, cell-based; details: read-out: I50
How it was run: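 KB cells (human epidermoid oral carcinoma) grown in MEM with Hanks salts plus 5% fetal bovine serum. Uptake of radioactive precursors into DNA, RNA and protein was measured. I50 values came from linear regression of percent inhibition against log concentration. The three I50 values (DNA, RNA, protein) were averaged. Positive controls were acyclovir, ganciclovir and vidarabine.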

[4] = Inhibition against human neoplastic cell line(KB cells); format: functional, cell-based; details: read-out: I50
How it was run: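 KB cells (human epidermoid oral carcinoma) grown in MEM with Hanks salts plus 5% fetal bovine serum. Cytotoxicity read as inhibition of radioactive precursor incorporation into DNA, RNA and protein. I50 for each of the three came from linear regression of percent inhibition against log drug concentration, and the three I50s were averaged. Highest concentration tested 100 μM.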

Human betaherpesvirus 5 [5] = experiment: Inhibitory concentration against human cytomegalovirus (HCMV) in plaque reduction assay at 100 uM concentration; format: functional, organism-based; details: read-out: I50; how it was run: as §1

OC[C@H]1OC(n2cc(Br)c3c(S)ncnc32)[C@H](O)[C@@H]1O (some centres undefined)
IC50 (Human betaherpesvirus 5 [1]): 39 µM
IC50 (HFF): > 100 µM

O=c1[nH]cnc2c1ccn2[C@@H]1O[C@H](CO)[C@@H](O)[C@H]1O [IMMUNICILLIN H]
IC50 (Human betaherpesvirus 5 [1]; read-out: I50): 3.5 µM
IC50 (HFF; read-out: I50): 10 µM

Nc1nc2c(ncn2COCCO)c(=O)[nH]1 [ACYCLOVIR]
IC50 [2]: > 100 µM
IC50 (Human betaherpesvirus 5 [1]): 63 µM
IC50 (HFF): > 100 µM
IC50 (Human alphaherpesvirus 1): 2.6 µM

CNc1ncnc2c1c(Cl)cn2COCCO
IC50 [2]: > 100 µM
IC50 (Human betaherpesvirus 5 [1]): > 100 µM
IC50 (HFF): > 100 µM
IC50 (Human alphaherpesvirus 1): > 100 µM

CSc1ncnc2c1c(Br)cn2[C@@H]1O[C@H](CO)[C@@H](O)[C@H]1O
IC50 (Human betaherpesvirus 5 [1]): > 100 µM
IC50 (HFF): > 100 µM

OC[C@H]1O[C@@H](n2ccc3c(S)ncnc32)[C@H](O)[C@@H]1O
IC50 (Human betaherpesvirus 5 [1]): > 100 µM
IC50 (HFF): > 100 µM

Nc1ncnc2c1c(I)cn2[C@@H]1O[C@H](CO)[C@@H](O)[C@H]1O [IODOTUBERCIDIN]
IC50 [3]: 2.1 µM
IC50 (Human betaherpesvirus 5 [1]; read-out: I50): 0.4 µM
IC50 (HFF; read-out: I50): 2 µM

CN(C)c1ncnc2c1ccn2[C@@H]1O[C@H](CO)[C@@H](O)[C@H]1O
IC50 (Human betaherpesvirus 5 [1]; read-out: I50): 1.2 µM
IC50 (HFF; read-out: I50): 2 µM

CNc1ncnc2c1ccn2[C@@H]1O[C@H](CO)[C@@H](O)[C@H]1O
IC50 (Human betaherpesvirus 5 [1]): 37 µM
IC50 (HFF): > 100 µM

OC[C@H]1OC(n2ccc3cncnc32)[C@H](O)[C@@H]1O (some centres undefined)
IC50 (Human betaherpesvirus 5 [1]): 0.4 µM
IC50 (HFF): 2 µM

CNc1ncnc2c1c(Br)cn2COCCO
IC50 [2]: > 100 µM
IC50 (Human betaherpesvirus 5 [1]): > 100 µM
IC50 (HFF): > 100 µM
IC50 (Human alphaherpesvirus 1): > 100 µM

OC[C@H]1O[C@@H](n2ccc3c(N4CCCCC4)ncnc32)[C@H](O)[C@@H]1O
IC50 (Human betaherpesvirus 5 [1]): > 100 µM
IC50 (HFF): > 100 µM

C[Se]c1ncnc2c1ccn2C1O[C@H](CO)[C@@H](O)[C@H]1O (some centres undefined)
IC50 (Human betaherpesvirus 5 [1]): 4 µM
IC50 (HFF): 1.5 µM

OC[C@H]1OC(n2ccc3c(SC4C=CC=CC=C4)ncnc32)[C@H](O)[C@@H]1O (some centres undefined)
IC50 (Human betaherpesvirus 5 [1]): > 100 µM
IC50 (HFF): > 100 µM

Nc1ncnc2c1c(Cl)cn2COCCO
IC50 [2]: > 100 µM
IC50 [4]: 0.82 µM
IC50 (Human betaherpesvirus 5 [1]): 16 µM
IC50 (HFF): > 100 µM
IC50 (Human alphaherpesvirus 1): 77 µM

Nc1nc2c(ncn2COC(CO)CO)c(=O)[nH]1 [GANCICLOVIR]
IC50 [2]: > 100 µM
IC50 (Human betaherpesvirus 5 [1]): 8.8 µM
IC50 (HFF): > 100 µM
IC50 (Human alphaherpesvirus 1): 3 µM

NNc1ncnc2c1ccn2C1O[C@H](CO)[C@@H](O)[C@H]1O (some centres undefined)
IC50 (Human betaherpesvirus 5 [1]; read-out: I50): 4 µM
IC50 (HFF; read-out: I50): 2 µM

CN(C)c1ncnc2c1c(Br)cn2C1O[C@H](CO)[C@@H](O)[C@H]1O (some centres undefined)
IC50 (Human betaherpesvirus 5 [1]): 16 µM
IC50 (HFF): 10 µM

Nc1ncnc2c1c(I)cn2COCCO
IC50 [2]: > 100 µM
IC50 [4]: 1.2 µM
IC50 (Human betaherpesvirus 5 [1]): 24 µM
IC50 (HFF): 100 µM
IC50 (Human alphaherpesvirus 1): 100 µM

COc1ncnc2c1ccn2COCCO
IC50 (Human betaherpesvirus 5 [5]): > 100 µM
IC50 [2]: > 100 µM
IC50 (HFF): > 100 µM
IC50 (Human alphaherpesvirus 1): > 100 µM

CNc1ncnc2c1c(Br)cn2C1O[C@H](CO)[C@@H](O)[C@H]1O (some centres undefined)
IC50 (Human betaherpesvirus 5 [1]; read-out: I50): > 100 µM
IC50 (HFF; read-out: I50): > 100 µM

CCNc1ncnc2c1c(Cl)cn2COCCO
IC50 [2]: > 100 µM
IC50 (Human betaherpesvirus 5 [1]): > 100 µM
IC50 (HFF): > 100 µM
IC50 (Human alphaherpesvirus 1): > 100 µM

Nc1ncnc2c1c(Cl)cn2[C@@H]1O[C@H](CO)[C@@H](O)[C@H]1O
IC50 [3]: 6.5 µM
IC50 (Human betaherpesvirus 5 [1]; read-out: I50): 4.4 µM
IC50 (HFF; read-out: I50): 10 µM

OCCOCn1cc(Br)c2c(Cl)ncnc21
IC50 [2]: > 100 µM
IC50 (Human betaherpesvirus 5 [1]): > 100 µM
IC50 (HFF): > 100 µM
IC50 (Human alphaherpesvirus 1): > 100 µM

OCCOCn1cc(Cl)c2c(Cl)ncnc21
IC50 [2]: > 100 µM
IC50 (Human betaherpesvirus 5 [1]): > 100 µM
IC50 (HFF): > 100 µM
IC50 (Human alphaherpesvirus 1): > 100 µM

CNc1ncnc2c1ccn2COCCO
IC50 [2]: > 100 µM
IC50 (Human betaherpesvirus 5 [1]): > 100 µM
IC50 (HFF): > 100 µM
IC50 (Human alphaherpesvirus 1): > 100 µM

OCCOCn1cc(I)c2c(Cl)ncnc21
IC50 [2]: > 100 µM
IC50 (Human betaherpesvirus 5 [1]): > 100 µM
IC50 (HFF): > 100 µM
IC50 (Human alphaherpesvirus 1): > 100 µM

CCNc1ncnc2c1c(Br)cn2COCCO
IC50 [2]: > 320 µM
IC50 (Human betaherpesvirus 5 [1]): > 100 µM
IC50 (HFF): > 100 µM
IC50 (Human alphaherpesvirus 1): > 320 µM

Nc1ncnc2c1c(Br)cn2COCCO
IC50 [2]: > 100 µM
IC50 [3]: 100 µM
IC50 (Human betaherpesvirus 5 [1]): 3.9 µM
IC50 (HFF): 100 µM
IC50 (Human alphaherpesvirus 1): 16 µM

OC[C@H]1OC(n2cc(Br)c3c(Cl)ncnc32)[C@H](O)[C@@H]1O (some centres undefined)
IC50 (Human betaherpesvirus 5 [1]; read-out: I50): 29 µM
IC50 (HFF; read-out: I50): 31 µM

COc1ncnc2c1ccn2[C@@H]1O[C@H](CO)[C@@H](O)[C@H]1O
IC50 (Human betaherpesvirus 5 [1]; read-out: I50): 10 µM
IC50 (HFF; read-out: I50): 46 µM

Nc1ncnc2c1ccn2[C@@H]1O[C@H](CO)[C@@H](O)[C@H]1O [TUBERCIDIN]
IC50 [3]: 0.6 µM
IC50 (Human betaherpesvirus 5 [1]): 0.5 µM
IC50 (HFF): 0.4 µM

OC[C@H]1O[C@@H](n2cc(I)c3c(Cl)ncnc32)[C@H](O)[C@@H]1O
IC50 (Human betaherpesvirus 5 [1]; read-out: I50): 31 µM
IC50 (HFF; read-out: I50): 13 µM

OC[C@H]1OC(n2cc(Br)c3cncnc32)[C@H](O)[C@@H]1O (some centres undefined)
IC50 (Human betaherpesvirus 5 [1]; read-out: I50): 23 µM
IC50 (HFF; read-out: I50): 31 µM

CN(C)c1ncnc2c1ccn2COCCO
IC50 [2]: > 100 µM
IC50 (Human betaherpesvirus 5 [1]): > 100 µM
IC50 (HFF): > 100 µM
IC50 (Human alphaherpesvirus 1): > 100 µM

Nc1ncnc2c1c(Br)cn2[C@@H]1O[C@H](CO)[C@@H](O)[C@H]1O
IC50 [3]: 2.3 µM
IC50 (Human betaherpesvirus 5 [1]; read-out: I50): 0.5 µM
IC50 (HFF; read-out: I50): 4.5 µM
